Measurements taken from ChEMBL document CHEMBL4152184, “NB 06: From a simple lysosomotropic aSMase inhibitor to tools for elucidating the role of lysosomes in signaling apoptosis and LPS-induced inflammation” (Eur J Med Chem, 2018).
Activity calls are given as the source filed them. No cut-off for these calls is given here.

Assays:
[1] = tested on: MONO-MAC-6; assay: Upregulation of CXCL2 mRNA expression level in human MONO-MAC-6 cells at 5 uM incubated for 30 mins measured after 2 hrs by oligonucleotide array hybridization assay relative to control; format: functional
[2] = tested on: MONO-MAC-6; assay: Downregulation of CXCL2 mRNA expression level in human MONO-MAC-6 cells at 5 uM incubated for 30 mins measured after 4 hrs by qRT-PCR method relative to control; format: functional
[3] = tested on: MONO-MAC-6; assay: Upregulation of PTX3 mRNA expression level in LPS-stimulated human MONO-MAC-6 cells at 5 uM preincubated for 30 mins followed by LPS stimulation measured after 2 hrs by oligonucleotide array hybridization assay (reference value: 1.56); format: functional
[4] = molecular target: T1, Acid ceramidase (Homo sapiens) (UniProt Q13510); assay: Inhibition of C2-dihydroceramide-stimulated acid ceramidase in human PBMC assessed as reduction in C16-ceramide level at 10 uM preincubated for 30 mins followed by C2-dihydroceramide stimulation measured after 4 hrs by HPLC method; format: cell-based
T1 sequence (whole entry): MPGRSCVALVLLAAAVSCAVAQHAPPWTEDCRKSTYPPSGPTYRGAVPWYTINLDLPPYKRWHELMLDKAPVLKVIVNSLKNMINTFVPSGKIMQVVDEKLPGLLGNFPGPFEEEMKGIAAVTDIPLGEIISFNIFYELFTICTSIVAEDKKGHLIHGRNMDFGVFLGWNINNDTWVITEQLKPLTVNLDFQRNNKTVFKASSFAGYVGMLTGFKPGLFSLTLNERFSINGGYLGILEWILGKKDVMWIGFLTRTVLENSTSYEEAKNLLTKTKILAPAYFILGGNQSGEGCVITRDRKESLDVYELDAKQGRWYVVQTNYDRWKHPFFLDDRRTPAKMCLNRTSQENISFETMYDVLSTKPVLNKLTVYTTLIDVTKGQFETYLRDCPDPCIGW

[5] = tested on: MONO-MAC-6; assay: Downregulation of TNFalpha mRNA expression level in human MONO-MAC-6 cells at 5 uM incubated for 30 mins measured after 1 hr by qRT-PCR method relative to control; format: functional
[6] = tested on: MONO-MAC-6; assay: Downregulation of TNFalpha mRNA expression level in LPS-stimulated human MONO-MAC-6 cells at 5 uM preincubated for 30 mins followed by LPS stimulation measured after 6 hrs by qRT-PCR method (reference value: 2.17); format: functional
[7] = tested on: MONO-MAC-6; assay: Downregulation of CXCL3 mRNA expression level in human MONO-MAC-6 cells at 5 uM incubated for 30 mins measured after 4 hrs by oligonucleotide array hybridization assay relative to control; format: functional
Summary of the method: (§1)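 Total RNA was isolated, transcribed and labeled with DY-647 dye, then co-hybridized with DY-548-labeled cDNA from untreated cells on an inflammation oligonucleotide chip (780 gene probes). Differential expression >1.5 was taken as significant.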

[8] = molecular target: T1, Acid ceramidase (Homo sapiens); assay: Inhibition of exogenous C6-ceramid-stimulated acid ceramidase in human PBMC assessed as ratio of C24:1-ceramide/lipid phosphate level at 10 uM preincubated for 30 mins followed by C6-ceramid stimulation measured after 4 hrs by HPLC method (reference value: 2.65); format: cell-based
Summary of the method: (§2)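 Human macrophages from primary culture were preincubated 30 min with 10 µM compound. They were then stimulated 4 h with mmLDL (54 µg/mL), TNFalpha (3 ng/mL) or exogenous C6-ceramide (10 µM), or left unstimulated. Individual ceramide species (C16 and C24:1) were quantified in the cell lipid extracts.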

[9] = tested on: MONO-MAC-6; assay: Upregulation of PTX3 mRNA expression level in LPS-stimulated human MONO-MAC-6 cells at 5 uM preincubated for 30 mins followed by LPS stimulation measured after 4 hrs by oligonucleotide array hybridization assay (reference value: 4.65); format: functional
[10] = tested on: MONO-MAC-6; assay: Upregulation of CXCL10 mRNA expression level in LPS-stimulated human MONO-MAC-6 cells at 5 uM preincubated for 30 mins followed by LPS stimulation measured after 2 hrs by oligonucleotide array hybridization assay (reference value: 1.73); format: functional
[11] = tested on: MONO-MAC-6; assay: Upregulation of CCL4 mRNA expression level in human MONO-MAC-6 cells at 5 uM incubated for 30 mins measured after 1 hr by oligonucleotide array hybridization assay relative to control; format: functional
[12] = tested on: MONO-MAC-6; assay: Upregulation of CXCL10 mRNA expression level in human MONO-MAC-6 cells at 5 uM incubated for 30 mins measured after 2 hrs by oligonucleotide array hybridization assay relative to control; format: functional
[13] = tested on: MONO-MAC-6; assay: Downregulation of IL-6 mRNA expression level in human MONO-MAC-6 cells at 5 uM incubated for 30 mins measured after 2 hrs by qRT-PCR method relative to control; format: functional
[14] = tested on: PBMC; assay: Inhibition of TNFalpha-stimulated apoptosis in human PBMC assessed as apoptotic cells at 2 uM preincubated for 30 mins followed by TNFalpha stimulation measured after 4 hrs by YO-PRO-1/Hoechst 33342 staining based assay relative to control; format: functional; design: scale not given: the % may be the effect or the level left
Summary of the method: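 PBMC pre-incubated 30 min with 2 μM compound, then stimulated with mmLDL (27 μg/mL; line 5) or TNFalpha (3 ng/mL; line 1) for 4 h. Apoptotic cells stained with YO-PRO-1 and all cells with Hoechst 33342. Each plate had control, stimulus, compound alone and compound plus stimulus; n = 3. Values are on a 0% (untreated control, corrected for spontaneous apoptosis) to 100% (stimulus alone) scale; means ± SE.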

[15] = tested on: MONO-MAC-6; assay: Upregulation of CXCL10 mRNA expression level in human MONO-MAC-6 cells at 5 uM incubated for 30 mins measured after 1 hr by oligonucleotide array hybridization assay relative to control; format: functional
[16] = tested on: MONO-MAC-6; assay: Downregulation of IL-6 mRNA expression level in human MONO-MAC-6 cells at 5 uM incubated for 30 mins measured after 1 hr by qRT-PCR method relative to control; format: functional
[17] = tested on: MONO-MAC-6; assay: Downregulation of PTX3 mRNA expression level in human MONO-MAC-6 cells at 5 uM incubated for 30 mins measured after 4 hrs by oligonucleotide array hybridization assay relative to control; format: functional; summary of the method: as §1
[18] = tested on: MONO-MAC-6; assay: Downregulation of IL-6 mRNA expression level in human MONO-MAC-6 cells at 5 uM incubated for 30 mins measured after 4 hrs by qRT-PCR method relative to control; format: functional
[19] = tested on: MONO-MAC-6; assay: Downregulation of PTGS2 mRNA expression level in human MONO-MAC-6 cells at 5 uM incubated for 30 mins measured after 6 hrs by oligonucleotide array hybridization assay relative to control; format: functional; summary of the method: as §1
[20] = tested on: MONO-MAC-6; assay: Downregulation of CXCL2 mRNA expression level in human MONO-MAC-6 cells at 5 uM incubated for 30 mins measured after 1 hr by qRT-PCR method relative to control; format: functional
[21] = tested on: MONO-MAC-6; assay: Downregulation of PTX3 mRNA expression level in human MONO-MAC-6 cells at 5 uM incubated for 30 mins measured after 1 hr by oligonucleotide array hybridization assay relative to control; format: functional; summary of the method: as §1
[22] = molecular target: T1, Acid ceramidase (Homo sapiens); assay: Inhibition of mmLDL-stimulated acid ceramidase in human PBMC assessed as ratio of C16-ceramide/lipid phosphate level at 10 uM preincubated for 30 mins followed by mmLDL stimulation measured after 4 hrs by HPLC method (reference value: 0.49); format: cell-based; summary of the method: as §2
[23] = tested on: MONO-MAC-6; assay: Upregulation of ICAM1 mRNA expression level in LPS-stimulated human MONO-MAC-6 cells at 5 uM preincubated for 30 mins followed by LPS stimulation measured after 6 hrs by oligonucleotide array hybridization assay (reference value: 2.90); format: functional

Question: With `COc1ccc(CCN(C)CCCn2c3ccccc3c3ccccc32)cc1` as the molecule, how does the “fold change (FC)” value [1] read?
Answer: 1.11

Question: What about the “fold change (FC)” value [2] of the same molecule?
Answer: 1.845

Question: What about the “fold change (FC)” value [3] of the same molecule?
Answer: 1.2

Question: What about the inhibition [4] of the same molecule?
Answer: inactive

Question: And the “fold change (FC)” value [5]?
Answer: 1.83

Question: And the “fold change (FC)” value [6]?
Answer: 1.16

Question: And the “fold change (FC)” value [7]?
Answer: 1.21

Question: And the Ratio [8]?
Answer: 2.65

Question: And the “fold change (FC)” value [9]?
Answer: 1.91

Question: And the “fold change (FC)” value [10]?
Answer: 1.63

Question: What about the “fold change (FC)” value [11] of the same molecule?
Answer: 1.22

Question: And the “fold change (FC)” value [12]?
Answer: 1

Question: What about the “fold change (FC)” value [13] of the same molecule?
Answer: 2.15

Question: What about the Activity [14] of the same molecule?
Answer: 19%

Question: And the “fold change (FC)” value [15]?
Answer: 1.11

Question: And the “fold change (FC)” value [16]?
Answer: 1.04

Question: And the “fold change (FC)” value [17]?
Answer: 1.93

Question: And the “fold change (FC)” value [18]?
Answer: 2.25

Question: And the “fold change (FC)” value [19]?
Answer: 2.23

Question: And the “fold change (FC)” value [20]?
Answer: 1.01

Question: And the “fold change (FC)” value [21]?
Answer: 1.48

Question: What about the Ratio [22] of the same molecule?
Answer: 0.24

Question: And the “fold change (FC)” value [23]?
Answer: 1.15
